In brackets after ≈: the same amount, converted by molar mass. Several values for one entry are separate records, joined by “and”; a condition that tells them apart may be missing. Identical values can stand only once. Activity calls are given as the source filed them. The rule behind the calls is not given here.
Columns and labels:
[1] = test system: Plasmodium falciparum; experiment: Antiplasmodial activity against chloroquine-resistant Plasmodium falciparum FcB1 assessed as intraerythrocytic growth inhibition; type: functional, organism-based
In short: (§1)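 Asexual intraerythrocytic P. falciparum cultured at 37 °C in RPMI with glucose, hypoxanthine, gentamycin and 10% pooled human A+/O+ serum. DMSO stocks of 5–10 mg mL⁻¹ diluted in RPMI, final DMSO at most 1%. Eight two-fold dilutions tested in three consecutive assays. Growth read as Plasmodium lactate dehydrogenase activity at 650 nm against parasitized RBC (100%) and free RBC (0%). IC50 in triplicate; artemisinin and quinine as controls.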

[2] = Toxicity in zebrafish embryos assessed as brain misshape at 10 to 100 ug/ml measured for 3 days; type: tissue-based, Danio rerio; settings: in vivo, 72 h, dose 10-100 µg/ml, time 3 day
[3] = Toxicity in zebrafish embryos assessed as modified heart rate at 10 to 100 ug/ml measured for 3 days; set-up: species or system Danio rerio; settings: in vivo, 72 h, dose 10-100 µg/ml, time 3 day
[4] = Aqueous solubility of compound assessed as Cmax incubated for 3 days by UV spectrophotometer based shake-flask method; type: physicochemical; settings: water (aqueous); time 3 day; read-out: Cmax
In short: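 Shake-flask: excess solid stirred overnight in MilliQ water at RT (~25 °C), filtered 0.45 μm, diluted, absorbance read at the λmax from a UV scan. Quantified against a 3-point calibration curve (R² > 0.95). Fresh saturated solutions were made on 3 consecutive days.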

[5] = Toxicity in zebrafish embryo assessed as survival at 10 to 100 ug/ml measured 24 hrs post fertilization relative to control; set-up: species or system Danio rerio; settings: in vivo, at 10 to 100 µg/mL, dose 10-100 µg/ml, read-out: Activity
In short: (§2)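 Zebrafish embryos were synchronized 24 h after collection and kept at 28 °C with chorion intact, 20 per condition in duplicate. They were exposed to 100, 50, 25 or 10 μg mL⁻¹ from 100 mg mL⁻¹ DMSO stocks (final DMSO under 0.1%), with medium renewed daily for 3 days. Aspect, hatching and mortality were followed to 96 hpf against 30 control embryos in water with 0.1% DMSO.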

[6] = Hemolytic activity in RBC (unknown origin) assessed as hemolysis at 100 ug/ml incubated for 1 hrs by absorbance based microplate reader analysis relative to control; type: toxicity, cell-based, Erythrocyte; settings: red blood cells, at 100 µg/mL, read-out: Activity
In short: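 Human A⁺/O⁺ RBC, 10% v/v in PBS, exposed to compound at 100 μg mL⁻¹ final (DMSO < 1%), in duplicate, stirred 1 h at RT. Centrifuged, supernatant OD₅₅₀ read. % lysis = (sample − PBS)/(1% Triton X-100 − PBS) × 100.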

[7] = test system: Plasmodium falciparum; experiment: Antiplasmodial activity against multidrug-resistant Plasmodium falciparum W2 assessed as intraerythrocytic growth inhibition; type: functional, organism-based; in short: as §1
[8] = test system: Plasmodium falciparum; experiment: Antiplasmodial activity against chloroquine-sensitive Plasmodium falciparum 3D7 assessed as intraerythrocytic growth inhibition; type: functional, organism-based; in short: as §1
[9] = Selectivity index, ratio of IC50 for cytotoxicity against HUVEC cells to IC50 for antiplasmodial activity against chloroquine-sensitive Plasmodium falciparum 3D7; type: toxicity, cell-based; settings: human, read-out: Ratio IC50
[10] = Toxicity in zebrafish embryos assessed as survival at highest concentration measured for 3 days relative to control; set-up: species or system Danio rerio; settings: in vivo, time 3 day, read-out: Activity; in short: as §2
[11] = Toxicity in zebrafish embryo assessed as developmental defects at 10 to 100 ug/ml measured 24 hrs post fertilization; set-up: species or system Danio rerio; settings: in vivo, dose 10-100 µg/ml
[12] = Toxicity in zebrafish embryos assessed as reduction in brain size at 10 to 100 ug/ml measured for 3 days; type: tissue-based, Danio rerio; settings: in vivo, 72 h, dose 10-100 µg/ml, time 3 day
[13] = Toxicity in zebrafish embryos assessed as egg hatching at 10 to 100 ug/ml measured for 72 hrs relative to control; type: tissue-based, Danio rerio; settings: in vivo, at 10 to 100 µg/mL, dose 10-100 µg/ml
[14] = Cytotoxicity against HUVEC cells assessed as inhibition of cell growth incubated for 48 hrs by fluorescence based assay; type: toxicity; settings: human
In short: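 HUVEC in EGM-2, at most 10 passages, seeded at 2.5 × 10⁴ cells/well and grown 24 h at 37 °C. Six 2-fold concentrations in triplicate (DMSO max 0.5%) for 48 h. PrestoBlue for 2–3 h, fluorescence 560–590 nm, growth compared with untreated cells. n = 3 separate tests.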

[15] = Cytotoxicity against HUVEC confluent cells assessed as inhibition of cell growth incubated for 48 hrs by fluorescence based assay; type: toxicity; settings: human
In short: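 Confluent HUVEC: plates seeded 3 days before treatment, then exposed to six 2-fold concentrations for 48 h. PrestoBlue fluorescence read-out (560–590 nm), compared with untreated cells.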

[16] = test system: Plasmodium falciparum; experiment: Antiplasmodial activity against Plasmodium falciparum 3D7 assessed as inhibition of parasite reduction by giemsa staining based analysis; type: functional, organism-based
In short: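 3D7 cultures were exposed to compound for 48 h. Parasitaemia was then scored by microscopy as a visual check of parasite burden.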

[17] = Toxicity in mouse at 150 mg/kg, ip administered 2 hrs once for 6 hrs and measured for 24 hrs; type: organism-based; settings: in vivo
In short: (§3)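 Two mice per route (i.p. or p.o.) received 4 increasing doses over 6 h (every 2 h) in Tween 80/EtOH/saline (7/3/90), then were followed for 24 h for health or behavioural problems. Maximal dose is set as 50% of the cumulative dose giving toxicity.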

[18] = Toxicity in mouse at 200 mg/kg, po administered 2 hrs once for 6 hrs and measured for 24 hrs; type: organism-based; settings: in vivo; in short: as §3
[19] = test system: Plasmodium berghei; experiment: Antiplasmodial activity against Plasmodium berghei NK173 infected in Swiss CD-1 mouse model of malaria assessed as reduction in parasitaemia at 50 mg/kg, po measured after 4 days by giemsa staining based microscopic analysis relative to control; type: functional; set-up: scale not given: the % may be the effect or the level left; settings: time 4 day
In short: (§4)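 Peters' 4-day suppressive test: female Swiss CD1 mice (10 weeks, 25 ± 2 g), six per group, infected i.p. with P. berghei NK173-parasitized RBC at D1. Dosing 2–3 h post-infection, then daily for 3 days, in 7% Tween 80/3% EtOH in saline. Giemsa thin tail-blood smears (≥500 erythrocytes) at D4 (2 h post-dose) and D7. Inhibition is taken versus vehicle controls.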

[20] = test system: Plasmodium berghei; experiment: Antiplasmodial activity against Plasmodium berghei NK173 infected in Swiss CD-1 mouse model of malaria assessed as reduction in parasitaemia at 50 mg/kg, ip measured after 4 days by giemsa staining based microscopic analysis relative to control; type: functional; set-up: scale not given: the % may be the effect or the level left; settings: time 4 day; in short: as §4
[21] = test system: Plasmodium berghei; experiment: Antiplasmodial activity against Plasmodium berghei NK173 infected in Swiss CD-1 mouse model of malaria assessed as reduction in parasitaemia at 25 mg/kg, po measured after 7 days by giemsa staining based microscopic analysis; type: functional, organism-based; settings: time 7.0 day; in short: as §4
[22] = test system: Plasmodium berghei; experiment: Antiplasmodial activity against Plasmodium berghei NK173 infected in Swiss CD-1 mouse model of malaria assessed as reduction in parasitaemia at 4 mg/kg, ip measured after 7 days by giemsa staining based microscopic analysis; type: functional, organism-based; settings: time 7.0 day; in short: as §4
[23] = test system: Plasmodium vinckei petteri; experiment: Antiplasmodial activity against Plasmodium vinckei petteri infected in Swiss mouse model assessed as reduction in parasitaemia at 50 mg/kg, ip administered for 4 days; set-up: scale not given: the % may be the effect or the level left; settings: time 4 day
[24] = test system: Plasmodium vinckei petteri; experiment: Antiplasmodial activity against Plasmodium vinckei petteri infected in Swiss mouse model assessed as inhibition of parasite growth at 50 to 100 mg/kg,ip administered for 4 days relative to control; type: functional; set-up: scale not given: the % may be the effect or the level left; settings: dose 50-100 mg/kg, time 4 day
[25] = test system: Plasmodium vinckei petteri; experiment: Antiplasmodial activity against Plasmodium vinckei petteri infected in Swiss mouse model assessed as inhibition of parasite growth administered intraperitoneally for 4 days; type: functional; settings: 96 h, route ip, time 4 day
[26] = Oral bioavailability in human; type: ADME, organism-based; settings: in vivo
[27] = test system: Plasmodium vinckei petteri; experiment: Antiplasmodial activity against Plasmodium vinckei petteri infected in Swiss mouse model assessed as inhibition of parasite growth administered orally for 4 days; type: functional; settings: 96 h, route po, time 4 day
[28] = test system: Plasmodium falciparum; experiment: Antiplasmodial activity against Plasmodium falciparum 3D7 assessed as inhibition of parasite reduction by Plasmodium lactate dehydrogenase activity
[29] = test system: Plasmodium berghei; experiment: Antiplasmodial activity against Plasmodium berghei NK173 infected in Swiss CD-1 mouse model of malaria assessed as reduction in parasitaemia at 50 mg/kg, po measured after 7 days by giemsa staining based microscopic analysis; type: functional, organism-based; settings: time 7.0 day; in short: as §4
[30] = Toxicity in zebrafish embryos assessed as reduction in egg hatching at 10 to 100 ug/ml measured 5 days post fertilization; set-up: species or system Danio rerio; settings: in vivo, 120 h, dose 10-100 µg/ml, time 5 day
[31] = Toxicity in zebrafish embryos assessed as reduction in egg hatching measured for 72 hrs; set-up: species or system Danio rerio; settings: in vivo, dose 10-100 µg/ml
[32] = Toxicity in zebrafish embryo assessed as egg hatching at 100 ug/ml measured for 72 hrs relative to control; type: tissue-based, Danio rerio; settings: in vivo, at 100 µg/mL
[33] = Selectivity index, ratio of IC50 for antiplasmodial activity against chloroquine-resistant Plasmodium falciparum FcB1 to IC50 for antiplasmodial activity against chloroquine-sensitive Plasmodium falciparum 3D7; type: functional
[34] = Selectivity index, ratio of IC50 for antiplasmodial activity against chloroquine-resistant Plasmodium falciparum FcB1 to IC50 for antiplasmodial activity against multidrug-resistant Plasmodium falciparum W2; type: functional

Row | SMILES | IC50 [1] | Activity [2] | Activity [3] | solubility thermodynamic at 72 h [4] | survival at 24 h [5] | hemolysis at 1 h, 100 ug/ml [6] | IC50 [7] | IC50 [8] | selectivity ratio [9] | survival at 72 h [10] | Activity [11] | Activity [12] | Activity [13] | IC50 at 48 h [14] | also measured
1 | O=C(OCCCCOC(=O)c1cc(O)c(O)c(O)c1)c1cc(O)c(O)c(O)c1 | 5.7 µM | Non-Toxic | Non-Toxic | 150 µM (≈ 59.1 µg/mL) | > 95% | < 1% | 5 µM | 3.7 µM | > 35 | > 90% | Non-Toxic | Non-Toxic | 100% | > 127 µM | –
2 | O=C(OCCCOC(=O)c1cc(O)c(OCc2ccccc2)c(O)c1)c1cc(O)c(OCc2ccccc2)c(O)c1 | 1.7 µM | Non-Toxic | Non-Toxic | 26 µM (≈ 14.6 µg/mL) | > 95% | < 1% | 1.9 µM | 1.8 µM | 8 | > 90% | Non-Toxic | Non-Toxic | 100% | 14 µM | IC50 at 48 h [15]: 12.1 µM
3 | O=C(O)c1cc(O)c(O)c(O)c1 [GALLIC ACID] | – | – | – | 70000 µM (≈ 11900 µg/mL) | – | < 1% | – | 68 µM | > 4 | – | – | – | – | > 294 µM | IC50 [16]: > 10 µM and 68 µM
4 | O=C(OCCOC(=O)c1cc(O)c(O)c(O)c1)c1cc(O)c(O)c(O)c1 | 3.7 µM | Non-Toxic | Non-Toxic | 430 µM (≈ 157 µg/mL) | > 95% | < 1% | 6.7 µM | 3.7 µM | 19 | > 90% | Non-Toxic | Non-Toxic | 100% | 69 µM | –
5 | O=C(OCCCOC(=O)c1cc(O)c(O)c(O)c1)c1cc(O)c(O)c(O)c1 | 3.2 µM | Non-Toxic | Non-Toxic | 2700 µM (≈ 1030 µg/mL) | > 95% | < 1% | 4.1 µM | 5.8 µM | > 23 | > 90% | Non-Toxic | Non-Toxic | 100% | > 132 µM | Activity [17]: Non-Toxic; Activity [18]: Non-Toxic; Activity [19]: 5%; Activity [20]: 26%
6 | CCN(CC)CCCC(C)Nc1ccnc2cc(Cl)ccc12 (stereo unspecified) [CHLOROQUINE] | – | – | – | – | – | < 1% | – | – | – | – | – | – | – | – | Activity [21]: inactive; Activity [22]: inactive
7 | O=c1oc2c(O)c(O)cc3c(=O)oc4c(O)c(O)cc1c4c23 [ELLAGIC ACID] | 7.5 µM | – | – | 18 µM (≈ 5.44 µg/mL) | – | < 1% | 8.9 µM | 2.8 µM | > 59 | – | – | – | – | > 165 µM | Activity [23]: 100%; Activity [24]: 100%; ED50 [25]: < 1 mg/kg; bioavailability [26]: 1%; ED50 [27]: > 100 mg/kg; IC50 [28]: 2.8 µM; Activity [29]: inactive
8 | O=C(NCCCOC(=O)c1cc(O)c(O)c(O)c1)c1cc(O)c(O)c(O)c1 | 4.7 µM | Non-Toxic | Non-Toxic | 2100 µM (≈ 797 µg/mL) | > 95% | < 1% | 6.8 µM | 6.3 µM | 11 | > 90% | Non-Toxic | Non-Toxic | – | 59 µM | Activity [30]: Toxic; Activity [31]: Dose-Dependent Effect
9 | O=C(NCCCNC(=O)c1cc(O)c(O)c(O)c1)c1cc(O)c(O)c(O)c1 | 26 µM | Non-Toxic | Non-Toxic | 610 µM (≈ 231 µg/mL) | > 95% | < 1% | 12 µM | 9.9 µM | 28 | > 90% | Non-Toxic | Non-Toxic | – | 130 µM | Activity [17]: Non-Toxic; Activity [18]: Non-Toxic; Activity [30]: Toxic; Activity [19]: 54%; Activity [20]: 66%; Activity [32]: 20%; Ratio IC50 [33]: 2; Ratio IC50 [34]: 2; Activity [31]: Dose-Dependent Effect

Reference: ChEMBL document CHEMBL5252676, “Dimeric polyphenols to pave the way for new antimalarial drugs” (RSC Med Chem, 2023)
